Source: article PMC2771199 (Bioorganic & medicinal chemistry, 2009)
“Also recorded” adds a separate entry of the source. Like-named read-outs stand apart in the source and are kept apart here. Values belong to the molecule of their own block, whether it stands above or below them. Where a SMILES comes first, the peptide text is derived from it. The star is where a group is joined. Dnp = O=[N+]([O-])c1ccc(*)c([N+](=O)[O-])c1

Tests used:
LPA1 [1] = molecular target: T1, LPA1 (Homo sapiens, UniProt Q92633); details: read-out: IC50 LPA1; previously reported antagonists; NE no effect; cited from earlier work
T1 sequence (Q92633 whole entry, species assumed): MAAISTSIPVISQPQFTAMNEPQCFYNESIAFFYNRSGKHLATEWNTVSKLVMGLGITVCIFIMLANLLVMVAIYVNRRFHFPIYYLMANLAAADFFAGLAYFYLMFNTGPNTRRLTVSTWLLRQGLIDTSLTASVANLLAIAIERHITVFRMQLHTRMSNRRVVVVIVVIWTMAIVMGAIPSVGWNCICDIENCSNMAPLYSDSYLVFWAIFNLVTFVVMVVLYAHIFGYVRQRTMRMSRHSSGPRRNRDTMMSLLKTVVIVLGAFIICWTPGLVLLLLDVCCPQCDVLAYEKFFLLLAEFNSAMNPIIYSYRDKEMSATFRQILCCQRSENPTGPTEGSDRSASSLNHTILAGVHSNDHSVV

LPA2 [2] = molecular target: T2, LPA2 (Homo sapiens, UniProt Q9HBW0); details: previously reported antagonists, cited from earlier work; for IC50: read-out: IC50 LPA2, NE no effect
T2 sequence (Q9HBW0 whole entry, species assumed): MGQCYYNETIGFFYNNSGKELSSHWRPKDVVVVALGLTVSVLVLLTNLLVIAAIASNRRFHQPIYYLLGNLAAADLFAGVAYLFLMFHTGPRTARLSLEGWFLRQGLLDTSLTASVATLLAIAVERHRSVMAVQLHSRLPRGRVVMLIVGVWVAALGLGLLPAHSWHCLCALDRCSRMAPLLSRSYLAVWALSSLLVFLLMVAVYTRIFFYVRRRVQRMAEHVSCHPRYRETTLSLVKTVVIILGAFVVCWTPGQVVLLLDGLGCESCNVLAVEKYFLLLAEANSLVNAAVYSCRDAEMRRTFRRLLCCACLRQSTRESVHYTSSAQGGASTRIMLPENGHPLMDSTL

LPA3 [3] = molecular target: T3, LPA3 (Homo sapiens, UniProt Q9UBY5); details: previously reported antagonists, cited from earlier work
T3 sequence (Q9UBY5 1-353): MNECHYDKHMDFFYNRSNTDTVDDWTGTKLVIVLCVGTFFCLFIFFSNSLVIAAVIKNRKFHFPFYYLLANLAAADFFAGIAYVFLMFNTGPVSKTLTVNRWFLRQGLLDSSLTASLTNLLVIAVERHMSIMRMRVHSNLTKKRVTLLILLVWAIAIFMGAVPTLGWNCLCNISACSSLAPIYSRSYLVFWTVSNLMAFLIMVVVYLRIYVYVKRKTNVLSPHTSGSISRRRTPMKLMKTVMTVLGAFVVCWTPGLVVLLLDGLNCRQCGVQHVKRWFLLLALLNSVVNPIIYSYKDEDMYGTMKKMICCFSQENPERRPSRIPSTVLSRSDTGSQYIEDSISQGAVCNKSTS

LPA5 [4] = molecular target: T4, LPA5 (Homo sapiens, UniProt Q9H1C0); details: read-out: IC50 LPA5; previously reported antagonists; NE no effect; cited from earlier work
T4 sequence (Q9H1C0 whole entry, species assumed): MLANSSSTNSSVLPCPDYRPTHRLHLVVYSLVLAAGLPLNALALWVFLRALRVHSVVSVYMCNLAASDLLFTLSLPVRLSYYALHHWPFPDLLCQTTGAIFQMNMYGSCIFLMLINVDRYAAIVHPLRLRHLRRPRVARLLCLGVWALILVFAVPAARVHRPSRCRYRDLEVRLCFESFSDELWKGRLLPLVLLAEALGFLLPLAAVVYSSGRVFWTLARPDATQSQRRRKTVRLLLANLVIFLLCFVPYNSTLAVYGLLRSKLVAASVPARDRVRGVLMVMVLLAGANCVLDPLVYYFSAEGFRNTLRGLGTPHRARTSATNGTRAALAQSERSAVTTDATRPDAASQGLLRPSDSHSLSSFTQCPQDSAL

LPA4 [5] = molecular target: T5, LPA4 (Homo sapiens, UniProt Q99677); details: read-out: IC50 LPA4; previously reported antagonists; NE no effect; cited from earlier work
T5 sequence (Q99677 whole entry, species assumed): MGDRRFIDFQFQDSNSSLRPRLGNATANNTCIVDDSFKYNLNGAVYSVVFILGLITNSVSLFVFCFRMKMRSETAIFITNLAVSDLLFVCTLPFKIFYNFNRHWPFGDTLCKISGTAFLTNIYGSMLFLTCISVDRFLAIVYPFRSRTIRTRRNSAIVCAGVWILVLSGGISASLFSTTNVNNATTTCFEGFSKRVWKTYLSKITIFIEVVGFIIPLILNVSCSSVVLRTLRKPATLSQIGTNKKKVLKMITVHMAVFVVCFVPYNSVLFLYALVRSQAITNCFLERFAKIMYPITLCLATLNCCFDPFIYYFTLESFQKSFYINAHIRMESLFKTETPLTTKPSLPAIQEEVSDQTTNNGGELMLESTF

LPA5 [6] = molecular target: T4, LPA5; experiment: LPA receptor-promoted intracellular Ca2+ mobilization, LPA5; assay type: cell-based; details: for IC50: read-out: IC50 LPA5, dose response
How it was run: (§1)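 Cells stably expressing the given LPA receptor were plated and cultured overnight, then moved to serum-free medium for 4-6 h and loaded with fura-2. Intracellular Ca2+ was read on a plate fluorometer as the ratio of 520 nm emission under 340 vs 380 nm excitation. Test compounds were dissolved in methanol, diluted in buffer, and run in quadruplicate. IC50 was taken from concentration-response curves.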

LPA4 [7] = molecular target: T5, LPA4; experiment: LPA receptor-promoted intracellular Ca2+ mobilization, LPA4; assay type: cell-based; details: read-out: IC50 LPA4; dose response
How it was run: as §1

LPA1 [8] = molecular target: T1, LPA1; experiment: LPA receptor-promoted intracellular Ca2+ mobilization, LPA1; assay type: cell-based; details: for IC50: read-out: IC50 LPA1, dose response; for LPA1 antagonist activity (in words): Ca2+ assay
How it was run: as §1

LPA2 [9] = molecular target: T2, LPA2; experiment: LPA receptor-promoted intracellular Ca2+ mobilization, LPA2; assay type: cell-based; details: read-out: IC50 LPA2; dose response
How it was run: as §1

LPA3 [10] = molecular target: T3, LPA3; experiment: LPA receptor-promoted intracellular Ca2+ mobilization, LPA3; assay type: cell-based; details: for % inhibition at 10μM: Table 3, LPA3 inhibition; for LPA3 antagonist activity (in words): Ca2+ assay
[11] = 10 μM compound against 200 nM LPA

Compound: NCC(=O)N[C@@H](CSc1ccc([N+](=O)[O-])cc1[N+](=O)[O-])C(=O)N[C@@H](CCC(=O)O)C(=O)O [Compound 1] (H-Gly-Cys(Dnp)-Glu-OH)
- IC50 (LPA1 [1]): > 10 µM
- IC50 (LPA2 [2]): > 10 µM
- Imax LPA3 (LPA3 [3]): 69.8%
- IC50 (LPA5 [4]): > 10 µM
- IC50 (LPA4 [5]): > 10 µM

Compound: O=C(O)/C=C/C(=O)Nc1cccc(NC(=O)/C=C/C(=O)O)c1 [Compound 2]
- IC50 (LPA3 [3]; read-out: IC50 LPA3, NE no effect): > 10 µM
- IC50 (LPA5 [4]): > 10 µM
- IC50 (LPA4 [5]): > 10 µM

Compound: O=C(O)/C=C/C(=O)Nc1cccc(NC(=O)/C=C/C(=O)O)c1C(=O)O [Compound 3]
- IC50 (LPA1 [1]): > 10 µM
- Imax LPA2 (LPA2 [2]): 53.3%
- Imax LPA3 (LPA3 [3]): 81.7%
- IC50 (LPA5 [4]): > 10 µM
- IC50 (LPA4 [5]): > 10 µM

Compound: O=C(O)/C=C/C(=O)Nc1ccc(Oc2cccc(Oc3ccc(NC(=O)/C=C/C(=O)O)cc3)c2)cc1 [Compound 4]
- IC50 (LPA5 [4]): > 10 µM
- IC50 (LPA4 [5]): > 10 µM

Compound: O=C(O)CN1C(=O)c2ccc(Oc3cccc([N+](=O)[O-])c3)cc2C1=O [Compound 5, [5-(3-nitrophenoxy)-1,3-dioxo-1,3-dihydro-2-isoindol-2-yl]acetic acid]
- IC50 (LPA1 [1]): > 10 µM
- IC50 (LPA5 [6]): > 10 µM
- IC50 (LPA2 [2]): > 10 µM
- IC50 (LPA4 [7]): > 10 µM
- IC50 (LPA1 [8]): > 10 µM
- IC50 (LPA5 [4]): > 10 µM
- IC50 (LPA4 [5]): > 10 µM
- IC50 (LPA2 [9]): > 10 µM

Compound: O=C(O)COc1ccc(N2C(=O)c3ccc(Oc4cccc([N+](=O)[O-])c4)cc3C2=O)cc1 [Compound 6]
- % inhibition at 10μM (LPA3 [10]; [11]): agonist

Compound: O=C1c2ccc(Oc3cccc([N+](=O)[O-])c3)cc2C(=O)N1Cc1cccnc1 [Compound 8]
- LPA3 antagonist activity (in words) (LPA3 [10]): active

Compound: O=C(O)CN1C(=O)c2ccc(Oc3ccc([N+](=O)[O-])cc3)cc2C1=O [Compound 11]
- IC50 (LPA5 [6]): > 10 µM
- LPA3 antagonist activity (in words) (LPA3 [10]): no inhibition; also recorded: no activity
- LPA3 antagonist activity (in words) (LPA3 [10]; listed as compound 11): no antagonist activity
- IC50 (LPA3 [10]; read-out: IC50 LPA3, dose response, activation by 200 nM LPA): > 10 µM
- inhibition at 10 µM (LPA3 [10]; read-out: Percent inhibiton at 10μM, Table 2, 10 μM compound against 200 nM LPA): < 10%
- IC50 (LPA4 [7]): > 10 µM
- IC50 (LPA1 [8]): > 10 µM
- IC50 (LPA2 [9]): > 10 µM

More lines, now with the values ahead:

- IC50 (LPA5 [6]): > 10 µM
- IC50 (LPA4 [7]): > 10 µM
- LPA1 antagonist activity (in words) (LPA1 [8]): LPA1 antagonists
- IC50 (LPA2 [9]): > 10 µM
Compound: Cc1ccc(Oc2ccc3c(c2)C(=O)N(CC(=O)O)C3=O)cc1 [Compound 12]

- LPA3 antagonist activity (in words) (LPA3 [10]): not active
Compound: Cc1ccc(Oc2ccc3c(c2)C(=O)N(CC2CCCO2)C3=O)cc1 (stereo not shown) [Compound 14]

- % inhibition at 10μM (LPA3 [10]; [11]): Agonist
Compound: O=C(O)CN1C(=O)c2ccc(C(=O)c3cccc([N+](=O)[O-])c3)cc2C1=O [Compound 15]

- % inhibition at 10μM (LPA3 [10]; [11]): Agonist
Compound: CC(=O)COc1ccc(NC(=O)CN2C(=O)c3ccc([N+](=O)[O-])cc3C2=O)cc1 [Compound 18]

- LPA5 antagonist activity (in words) (LPA5 [6]; Ca2+ assay): LPA5 antagonist
- fold increase in potency compared to compound 5 (LPA3 [10]; LPA3 IC50 versus compound 5): 6 fold
- % inhibition at 10μM (LPA3 [10]; [11]): > 50%
- IC50 (LPA4 [7]): > 10 µM
- LPA1 antagonist activity (in words) (LPA1 [8]): LPA1 antagonists
- IC50 (LPA2 [9]): > 10 µM
Compound: O=C(O)c1ccc2c(c1)C(=O)N(c1cccc(Oc3ccc([N+](=O)[O-])cc3)c1)C2=O [Compound 20]
